pEC50, pIC50: −log10 of the molar value. Activity calls are given as the source filed them. The calls are words filed in the database; no cut-off is given here.
Key:
[1] = biological target: Tyrosine-protein kinase Lck (Homo sapiens, UniProt P06239); test: Inhibitory activity against recombinant human p56 Lck tyrosine kinase
Jurkat = test: Inhibition of calcium release in Jurkat cells; type: functional, cell-based; conditions: Homo sapiens
Method in brief: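 Jurkat cells were washed, loaded with Fluo-3 (2 μM final), then held in HBSS with Ca/Mg, HEPES, probenecid and 1% FBS at pH 7.4, giving 3 × 10⁵ cells/mL final. Compound was added for 15 min at room temperature. Anti-CD3 (clone X35, 0.25 μg/mL final) was then added and fluorescence followed for 13 min. EC50 is the mean of ≥2 experiments in duplicate ± SD.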

[2] = biological target: cAMP-dependent protein kinase (PKA) (Homo sapiens) (UniProt P22694+P17612+P22612); test: Inhibition of Protein kinase A (PKA) - No inhibition at 500 uM; type: protein assay
[3] = Inhibition of Extracellular signal-regulated kinase (Erk) - No inhibition at 100 ug/mL
[4] = biological target: MAP kinase p38 (Homo sapiens) (UniProt O15264+Q15759+Q16539+P53778); test: Inhibition of Mitogen-activated protein kinase p38 - No inhibition at 10 ug/mL; type: protein assay
[5] = biological target: Epidermal growth factor receptor (Homo sapiens, UniProt P00533); test: Inhibition of Epidermal growth factor receptor
[6] = biological target: Tyrosine-protein kinase SYK (Homo sapiens, UniProt P43405); test: Inhibition of Syk tyrosine kinase
Method in brief: (§1)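 Enzyme amount for each kinase chosen to give a linear response over the whole reaction period. Inhibition was read as IC50 or as the highest concentration tested.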

[7] = biological target: T1, Tyrosine-protein kinase ZAP-70 (Homo sapiens, UniProt P43403); test: Inhibition of Zeta-chain (TCR) associated protein kinase 70 kDa (ZAP70) with 1 uM ATP
T1 sequence (P43403 whole entry): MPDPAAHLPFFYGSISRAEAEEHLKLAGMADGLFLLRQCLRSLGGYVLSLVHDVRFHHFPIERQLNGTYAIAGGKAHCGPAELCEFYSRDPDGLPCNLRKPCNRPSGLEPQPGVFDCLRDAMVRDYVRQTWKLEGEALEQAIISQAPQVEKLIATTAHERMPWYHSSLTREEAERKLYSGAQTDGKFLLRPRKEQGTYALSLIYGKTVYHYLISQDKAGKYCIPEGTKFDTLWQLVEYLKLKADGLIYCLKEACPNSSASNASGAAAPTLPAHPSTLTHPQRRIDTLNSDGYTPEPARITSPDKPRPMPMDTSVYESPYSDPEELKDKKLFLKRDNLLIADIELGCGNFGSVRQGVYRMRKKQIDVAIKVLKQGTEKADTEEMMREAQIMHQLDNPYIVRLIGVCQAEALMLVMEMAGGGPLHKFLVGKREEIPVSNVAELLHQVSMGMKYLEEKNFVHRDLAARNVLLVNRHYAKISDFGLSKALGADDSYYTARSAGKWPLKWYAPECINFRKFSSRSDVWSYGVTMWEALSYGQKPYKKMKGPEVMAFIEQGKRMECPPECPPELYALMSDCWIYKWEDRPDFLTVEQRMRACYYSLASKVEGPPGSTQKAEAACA
Method in brief: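 Radiometric kinase assay with enzyme amount set to give a linear response over the reaction period. ATP at 1 μM final with γ³³P-ATP at 20 Ci/mmol. Compounds from 5 mg/mL DMSO stock, final 200 to 1 μg/mL for IC50. Reactions started with enzyme, run 60 min at 30 °C, stopped with TCA/pyrophosphate, filter-harvested, and counted by scintillation.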

[8] = biological target: Proto-oncogene tyrosine-protein kinase Src (Homo sapiens, UniProt P12931); test: Inhibition of c-SRC with 1 uM ATP; method in brief: as §1
Proto-oncogene tyrosine-protein kinase Src, sequence (P12931 2-536 limits assumed): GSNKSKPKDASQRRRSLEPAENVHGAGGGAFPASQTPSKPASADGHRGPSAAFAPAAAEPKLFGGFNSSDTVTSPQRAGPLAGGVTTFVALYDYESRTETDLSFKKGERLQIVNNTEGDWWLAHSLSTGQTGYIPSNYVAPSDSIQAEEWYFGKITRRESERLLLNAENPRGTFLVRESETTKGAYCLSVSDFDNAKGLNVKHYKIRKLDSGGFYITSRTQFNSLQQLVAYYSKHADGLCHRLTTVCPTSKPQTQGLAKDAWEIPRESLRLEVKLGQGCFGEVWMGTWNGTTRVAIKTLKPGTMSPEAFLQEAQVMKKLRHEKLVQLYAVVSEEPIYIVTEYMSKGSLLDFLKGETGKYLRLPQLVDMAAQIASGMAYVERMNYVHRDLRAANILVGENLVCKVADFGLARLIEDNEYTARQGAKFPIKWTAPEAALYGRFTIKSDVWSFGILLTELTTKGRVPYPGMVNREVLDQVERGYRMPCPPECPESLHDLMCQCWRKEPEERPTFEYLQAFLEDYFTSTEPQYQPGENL

Tyrosine-protein kinase Lck, sequence (P06239 whole entry): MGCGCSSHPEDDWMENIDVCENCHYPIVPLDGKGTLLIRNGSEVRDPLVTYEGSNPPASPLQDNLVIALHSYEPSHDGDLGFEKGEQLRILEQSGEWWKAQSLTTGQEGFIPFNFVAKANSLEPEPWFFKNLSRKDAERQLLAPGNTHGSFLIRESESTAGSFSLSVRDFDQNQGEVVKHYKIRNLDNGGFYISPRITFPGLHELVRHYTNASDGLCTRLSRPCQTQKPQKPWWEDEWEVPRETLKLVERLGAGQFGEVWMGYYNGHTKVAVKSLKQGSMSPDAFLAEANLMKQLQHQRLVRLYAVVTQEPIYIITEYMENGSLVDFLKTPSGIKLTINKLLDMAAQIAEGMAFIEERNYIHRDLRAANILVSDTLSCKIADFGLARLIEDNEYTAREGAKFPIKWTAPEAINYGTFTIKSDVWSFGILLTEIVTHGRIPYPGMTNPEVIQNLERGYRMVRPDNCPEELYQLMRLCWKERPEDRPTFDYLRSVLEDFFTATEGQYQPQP
Epidermal growth factor receptor, sequence (P00533 whole entry): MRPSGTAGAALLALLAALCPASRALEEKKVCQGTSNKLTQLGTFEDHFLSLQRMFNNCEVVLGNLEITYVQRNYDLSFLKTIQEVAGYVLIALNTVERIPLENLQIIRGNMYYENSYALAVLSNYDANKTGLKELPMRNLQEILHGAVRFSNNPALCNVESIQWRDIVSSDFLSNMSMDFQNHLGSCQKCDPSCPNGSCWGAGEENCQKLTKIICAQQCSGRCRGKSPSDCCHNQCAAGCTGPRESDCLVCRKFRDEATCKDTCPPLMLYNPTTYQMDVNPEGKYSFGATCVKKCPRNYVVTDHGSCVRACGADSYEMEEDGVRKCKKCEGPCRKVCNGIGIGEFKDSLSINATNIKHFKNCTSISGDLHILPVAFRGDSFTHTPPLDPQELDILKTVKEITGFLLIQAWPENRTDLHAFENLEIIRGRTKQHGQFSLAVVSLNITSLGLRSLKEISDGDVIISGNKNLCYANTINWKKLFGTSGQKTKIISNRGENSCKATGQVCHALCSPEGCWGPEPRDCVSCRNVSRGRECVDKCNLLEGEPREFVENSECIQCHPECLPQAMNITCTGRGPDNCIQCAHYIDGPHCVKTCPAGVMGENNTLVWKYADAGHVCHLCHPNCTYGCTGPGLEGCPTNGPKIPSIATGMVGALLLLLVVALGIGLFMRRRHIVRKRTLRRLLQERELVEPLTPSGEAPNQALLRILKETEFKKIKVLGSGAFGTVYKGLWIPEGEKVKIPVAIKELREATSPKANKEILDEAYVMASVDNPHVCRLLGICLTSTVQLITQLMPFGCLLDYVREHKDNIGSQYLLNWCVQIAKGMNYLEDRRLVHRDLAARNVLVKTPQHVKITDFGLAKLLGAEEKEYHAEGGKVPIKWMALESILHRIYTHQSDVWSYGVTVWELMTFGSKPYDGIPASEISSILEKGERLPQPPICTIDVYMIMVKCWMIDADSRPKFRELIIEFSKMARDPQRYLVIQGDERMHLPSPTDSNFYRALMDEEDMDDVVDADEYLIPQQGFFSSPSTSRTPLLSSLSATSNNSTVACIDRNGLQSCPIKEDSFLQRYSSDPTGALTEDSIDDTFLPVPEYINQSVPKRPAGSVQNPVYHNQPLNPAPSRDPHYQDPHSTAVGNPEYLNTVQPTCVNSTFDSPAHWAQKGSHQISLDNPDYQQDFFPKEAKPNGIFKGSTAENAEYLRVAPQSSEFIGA

Row | SMILES | pIC50 [1] | pEC50 (Jurkat) | other results
1 | Cc1cccc(C)c1Nc1nc2ccc3c(c2[nH]1)C(=O)NC(=O)C3(C)C | 6.34 | 5.34 | –
2 | CC1(C)C(=O)NC(=O)c2c1ccc1nc(Nc3c(Br)cc(Br)cc3Br)[nH]c21 | 6.22 | 5.14 | –
3 | CC1(C)C(=O)NC(=O)c2c1ccc1[nH]c(Cc3c(Cl)cccc3Cl)nc21 | 5.02 | – | –
4 | Cc1[nH]c(=O)c2c(ccc3[nH]c(Nc4ccccc4Cl)nc32)c1C | 6.82 | – | –
5 | Cc1nc(O)c2c(ccc3[nH]c(Nc4c(Cl)cccc4Cl)nc32)c1C | – | 6.72 | NI [2]: inactive; NI [3]: inactive; NI [4]: inactive
6 | CC1(C)CNCc2c1ccc1[nH]c(Nc3c(Cl)cccc3Cl)nc21 | < 4.40 | – | –
7 | Cc1cccc(Cl)c1Nc1nc2c(ccc3c(C)c(C)nc(O)c32)[nH]1 | 7.57 | 6.47 | –
8 | CCC1(CC)C(=O)NC(=O)c2c1ccc1[nH]c(Nc3c(Cl)cccc3Cl)nc21 | 5.23 | – | –
9 | CC1(C)C(=O)NC(=O)c2c1ccc1[nH]c(Nc3c(Cl)cc(Cl)cc3Cl)nc21 | 6.14 | 5.37 | –
10 | CC1(C)C(=O)NC(=O)c2c1ccc1nc(Nc3c(Cl)cccc3Cl)[nH]c21 | 6.34 | 5.01 | –
11 | CC1(C)C(=O)NC(=O)c2c1ccc1[nH]c(Nc3c(Cl)c(Cl)cc(Cl)c3Cl)nc21 | < 4.40 | – | –
12 | Cc1nc(O)c2c(ccc3[nH]c(Nc4c(Br)cc(Br)cc4Br)nc32)c1C | 7.60 | 6.21 | –
13 | CC1(C)C(=O)NC(=O)c2c1ccc1nc(Nc3ccccc3Cl)[nH]c21 | < 4.40 | – | –
14 | Cn1c(Nc2c(Cl)cccc2Cl)nc2c3c(ccc21)C(C)(C)C(=O)NC3=O | 5.60 | – | –
15 | Cc1[nH]c(=O)c2c(ccc3nc(Nc4c(Cl)cccc4Cl)[nH]c32)c1C | 7.59 | – | pIC50 [5]: 4.00; pIC50 [6]: < 4.00; pIC50 [7]: 4.10; pIC50 [8]: 7.92
16 | CC1(C)C(=O)NC(=O)c2c1ccc1[nH]c(Nc3c(F)cccc3F)nc21 | 4.96 | – | –
17 | CC1(C)C(=O)NC(=O)c2c1ccc1nc(Nc3ccc(Cl)cc3Cl)[nH]c21 | < 4.40 | – | –
18 | O=C1NCCc2ccc3[nH]c(Nc4c(Cl)cccc4Cl)nc3c21 | 6.42 | 5.74 | –
19 | CN(c1nc2c3c(ccc2[nH]1)C(C)(C)C(=O)NC3=O)c1c(Cl)cccc1Cl | 5.60 | – | –
20 | Cc1nc(O)c2c(ccc3[nH]c(Nc4c(Cl)cc(Cl)cc4Cl)nc32)c1C | 7.74 | 6.38 | –
21 | CCc1cccc(CC)c1Nc1nc2ccc3c(c2[nH]1)C(=O)NC(=O)C3(C)C | < 4.40 | – | –
22 | Cc1cccc(Cl)c1Nc1nc2c3c(ccc2[nH]1)C(C)(C)C(=O)NC3=O | 6.11 | 5.54 | –
23 | CC1(C)CNC(=O)c2c1ccc1nc(Nc3c(Cl)cccc3Cl)[nH]c21 | 5.96 | 5.28 | –
24 | CC(C)CC1(C)C(=O)NC(=O)c2c1ccc1nc(Nc3c(Cl)cccc3Cl)[nH]c21 (stereo not drawn) | 5.29 | – | –
25 | CC1(C)C(=O)NC(=O)c2c1ccc1nc(Nc3ccc(Cl)cc3)[nH]c21 | < 4.40 | – | –
26 | CN1C(=O)c2c(ccc3nc(Nc4c(Cl)cccc4Cl)[nH]c23)C(C)(C)C1=O | 5.02 | – | –

Reference: ChEMBL document CHEMBL1135526, “Discovery of 2-phenylamino-imidazo[4,5-h]isoquinolin-9-ones: a new class of inhibitors of lck kinase” (J Med Chem, 2002)
